Reference: ChEMBL document CHEMBL1148368, “Synthesis and antitumor activity of quinonoid derivatives of cannabinoids” (2004)

What was measured:
SNB-19 = test: Concentration of compound required to inhibit the growth of SNB-19 cells; type: functional, cell-based; conditions: Homo sapiens
Method in brief: (§1)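 Adherent/epithelial cancer cells were grown in RPMI 1640 with 10% heat-inactivated FCS, 2 mM L-glutamine, penicillin and streptomycin at 37 °C in 5% CO2. Cells were seeded at 0.02×10^6 per well with varied quinone concentrations. MTT readout was taken after 3 days. Five replicate wells were used per concentration, in 2–3 repeat experiments. Results are % inhibition versus untreated wells given 0.5% ethanol vehicle.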

Jurkat [1] = test: Inhibition of the growth of Jurkat lymphoma cells at 12.5-25.0 ug/ml concentration; type: functional, Homo sapiens
Method in brief: (§2)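 Lymphoma cells were suspended in RPMI 1640 with 20% heat-inactivated FCS, 2 mM L-glutamine, penicillin and streptomycin at 37 °C in 5% CO2. Cells were plated at 0.02×10^6 per well with varied quinone concentrations. MTT reduction was measured on day 3. Five replicate wells were used per concentration, in 2–3 repeat experiments. Inhibition is expressed as % versus 0.5% ethanol vehicle wells.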

Raji [2] = test: Inhibition of the growth of Raji lymphoma cells at 12.5-25.0 ug/ml concentration; type: functional, Homo sapiens; method in brief: as §2
Raji [3] = test: Inhibition of the growth of Raji lymphoma cells at 6.25 ug/ml concentration; type: functional; conditions: Homo sapiens; method in brief: as §2
HT-29 = test: Inhibition of the growth of HT-29 colon cancer cells at 3.125 ug/ml concentration; type: functional; conditions: Homo sapiens; method in brief: as §1
Jurkat [4] = test: Inhibition of the growth of Jurkat lymphoma cells at 0.2 ug/ml concentration; type: functional; conditions: Homo sapiens; method in brief: as §2
Jurkat [5] = test: Inhibition of the growth of Jurkat lymphoma cells at 1.56 ug/ml concentration; type: functional; conditions: Homo sapiens; method in brief: as §2
MCF7 = test: Inhibition of the growth of MCF-7 mammary cancer cells at 3.125 ug/ml concentration; type: functional; conditions: Homo sapiens; method in brief: as §1
Raji [6] = test: Inhibition of the growth of Raji lymphoma cells at 0.2 ug/ml concentration; type: functional; conditions: Homo sapiens; method in brief: as §2
Raji [7] = test: Inhibition of the growth of Raji lymphoma cells at 1.56 ug/ml concentration; type: functional; conditions: Homo sapiens; method in brief: as §2

## CCCCCC1=CC(=O)C2=C(OC(C)(C)[C@@H]3CC=C(C)C[C@@H]23)C1=O
SNB-19
  Concentration: 100 µg/mL

## CCCCCC1=CC(=O)C2=C(OC(C)(C)c3ccc(C)cc32)C1=O
Jurkat [1]
  Inhibition: 50%
Raji [2]
  Inhibition: 50%
Raji [3]
  inhibition at 6.25 µg/mL: 50%

## C=C(C)C1CCC(C)=C[C@H]1C1=C(O)C=C(CCCCC)C(=O)C1=O (stereo not given in full)
HT-29
  inhibition at 3.125 µg/mL: 50%
Jurkat [4]
  inhibition at 0.2 µg/mL: 50%
Jurkat [5]
  inhibition at 1.56 µg/mL: 80%
MCF7
  inhibition at 3.125 µg/mL: 50%
Raji [6]
  inhibition at 0.2 µg/mL: 50%
Raji [7]
  inhibition at 1.56 µg/mL: 80%
